From ChEMBL document CHEMBL1129933, “Tyrosine kinase inhibitors. 6. Structure-activity relationships among N- and 3-substituted 2,2'-diselenobis(1H-indoles) for inhibition of protein tyrosine kinases and comparative in vitro and in vivo studies against selected sulfur congeners” (J Med Chem, 1997)

Tests used:
[1] = target: T1, Epidermal growth factor receptor (Homo sapiens, UniProt P00533); experiment: Inhibition of epidermal growth factor receptor (EGFr)
[2] = target: T2, Platelet-derived growth factor receptor beta (Mus musculus, UniProt P05622); experiment: Inhibition of Platelet-derived growth factor receptor beta (PDGFr)
T2 sequence (P05622 whole entry): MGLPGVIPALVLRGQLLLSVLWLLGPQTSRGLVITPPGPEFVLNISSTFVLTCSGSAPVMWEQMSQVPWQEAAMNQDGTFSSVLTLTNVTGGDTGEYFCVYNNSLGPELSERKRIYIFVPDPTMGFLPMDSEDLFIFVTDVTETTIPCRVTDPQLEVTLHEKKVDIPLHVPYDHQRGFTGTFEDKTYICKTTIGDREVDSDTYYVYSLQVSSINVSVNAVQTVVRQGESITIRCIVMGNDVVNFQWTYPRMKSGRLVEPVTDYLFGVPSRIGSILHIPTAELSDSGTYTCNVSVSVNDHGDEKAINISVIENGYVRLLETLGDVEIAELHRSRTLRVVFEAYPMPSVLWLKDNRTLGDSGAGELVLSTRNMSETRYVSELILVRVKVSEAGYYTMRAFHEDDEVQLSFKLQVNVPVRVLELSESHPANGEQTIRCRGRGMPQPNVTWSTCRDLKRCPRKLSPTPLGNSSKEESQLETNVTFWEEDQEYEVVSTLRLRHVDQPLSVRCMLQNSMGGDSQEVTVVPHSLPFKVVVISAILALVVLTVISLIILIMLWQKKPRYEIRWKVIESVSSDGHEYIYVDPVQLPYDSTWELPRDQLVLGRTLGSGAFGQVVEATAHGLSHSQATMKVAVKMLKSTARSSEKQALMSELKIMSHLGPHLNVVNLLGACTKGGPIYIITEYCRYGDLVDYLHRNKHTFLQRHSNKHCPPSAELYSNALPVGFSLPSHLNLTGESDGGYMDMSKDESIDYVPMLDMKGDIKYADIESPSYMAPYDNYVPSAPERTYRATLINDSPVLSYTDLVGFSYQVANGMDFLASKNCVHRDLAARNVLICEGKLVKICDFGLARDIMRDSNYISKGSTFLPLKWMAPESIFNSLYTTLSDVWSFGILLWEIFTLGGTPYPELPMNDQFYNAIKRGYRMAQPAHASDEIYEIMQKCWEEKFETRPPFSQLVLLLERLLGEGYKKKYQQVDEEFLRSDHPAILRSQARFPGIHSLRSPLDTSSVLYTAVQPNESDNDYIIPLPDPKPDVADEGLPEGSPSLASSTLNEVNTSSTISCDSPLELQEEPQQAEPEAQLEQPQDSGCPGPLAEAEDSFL
Summary of the method: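 Full-length mouse PDGF-β receptor was overexpressed in baculovirus-infected insect cells and assayed as cell lysates. Read-out was 32P-phosphate transfer from ATP into TCA-precipitable poly(Glu,Tyr) 4:1. IC50 values are means of duplicates from at least two separate experiments.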

[3] = Inhibition of Src tyrosine kinase
Summary of the method: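 v-src protein came from baculovirus-infected insect cells. Kinase activity was measured as 32P incorporation from ATP into TCA-precipitable random Glu/Tyr (4:1) copolymer. IC50 values are means of duplicates from at least two separate experiments.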

[4] = Inhibition of mouse Swiss 3T3 fibroblasts proliferation; assay type: functional, cell-based
Summary of the method: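 Swiss 3T3 mouse fibroblast growth assay. IC50 is the concentration reducing cell growth rate by 50%, as the mean of duplicates from at least two separate experiments.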

[5] = system: A-431; experiment: In vivo activity against human A431 epidermoid xenograft, weight change after 0.5 mg/kg/day sc dose for 1-27 days; assay type: functional, organism-based
Summary of the method: (§1)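 Nude mice (NCr nu/nu, 18-22 g) bearing sc A431 fragments in the right axilla (day 0) received continuous sc infusion from an Alzet miniosmotic pump implanted under ketamine-xylazine. Pumps were removed or replaced under lidocaine-epinephrine for longer therapy, in 7-day and 27-day studies. Daily dose was the maximum deliverable without significant precipitation. Weight change was taken as the maximum treatment-related loss.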

[6] = system: A-431; experiment: In vivo activity against human A431 epidermoid xenograft, net cell kill at 0.5 mg/kg/day administered subcutaneously for 1-27 days; assay type: functional; conditions: route subcutaneous
Summary of the method: (§2)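 Nude mice (NCr nu/nu), 18-22 g, randomized, implanted sc in the right axilla with serially passaged A431 tumor fragments on day 0. Dosing was by ip bolus or continuous sc Alzet miniosmotic pump infusion, by average cage weight. Vehicle was distilled H2O or 10% DMA in 50 mM lactic acid buffer, pH 4.0, depending on compound. Net cell kill = net log reduction in tumor burden between first and last treatments.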

[7] = system: A-431; experiment: In vivo activity against human A431 epidermoid xenograft, net cell kill at 0.5 mg/kg/day administered subcutaneously for 9-15 days; assay type: functional; conditions: route subcutaneous; summary of the method: as §2
[8] = system: C6; experiment: In vivo activity against C6 glioma xenograft, net cell kill at 1.8 mg/kg administered intraperitoneally for 9 days; assay type: functional; conditions: route intraperitoneal
Summary of the method: (§3)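 […] C6 glioma xenograft, serially passaged in NCr nu/nu nude mice, implanted sc as tumor fragments in the right axilla on day 0. Mice weighed 18-22 g and were randomized. Dosing was ip bolus on a d1-9 daily schedule in 10% DMA in 50 mM lactic acid buffer, pH 4.0, by average cage weight. Weight change is the maximum treatment-related weight loss in the growth delay assay.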

[9] = system: A-431; experiment: In vivo activity against human A431 epidermoid xenograft, weight change after 0.5 mg/kg/day sc dose for 9-15 days; assay type: functional; conditions: route subcutaneous; summary of the method: as §1
[10] = system: C6; experiment: In vivo activity against C6 glioma xenograft, weight change after 1.8 mg/kg ip dose for 9 days; assay type: functional; conditions: route intraperitoneal; summary of the method: as §3
[11] = target: T2, Platelet-derived growth factor receptor beta; experiment: Inhibition of platelet-derived growth factor receptor (PDGFr) autophosphorylation; assay type: functional
Summary of the method: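 Swiss 3T3 fibroblasts were treated 2 h with a range of compound concentrations, then stimulated 5 min with growth factor. Receptor tyrosine phosphorylation was assessed by cell extraction and western blotting.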

[12] = target: Fibroblast growth factor receptor (Mus musculus, UniProt P21803+Q03142+P16092+Q61851); experiment: Inhibition of fibroblast growth factor (bFGF)-mediated autophosphorylation of FGF-R in Swiss 3T3 mouse fibroblasts; assay type: functional
Summary of the method: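 Swiss 3T3 fibroblasts were treated 2 h with a range of compound concentrations, then stimulated for 5 min with growth factor (bFGF). Receptor tyrosine phosphorylation was read by extraction and western blotting.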

[13] = Inhibition of DNA synthesis; assay type: functional
Summary of the method: (§4)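 Log-phase cells were drug-treated for 2 h, then exposed for 2 h to 1 µM [methyl-3H]thymidine (DNA), [5-3H]uridine (RNA) or (S)-[4,5-3H]leucine (protein), each at 1 µCi/nmol. Cells were trypsinized into ice-cold 15% TCA, and precipitates were collected on glass-fibre filters, washed, and counted by scintillation.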

[14] = Inhibition of RNA synthesis; assay type: functional; summary of the method: as §4
[15] = Inhibition of protein synthesis; assay type: functional; summary of the method: as §4
[16] = target: Epidermal growth factor receptor (Mus musculus) (UniProt Q01279); experiment: Inhibition of epidermal growth factor receptor (EGFr) autophosphorylation
Chain of Epidermal growth factor receptor (Mus musculus) (Q01279 whole entry, looked up): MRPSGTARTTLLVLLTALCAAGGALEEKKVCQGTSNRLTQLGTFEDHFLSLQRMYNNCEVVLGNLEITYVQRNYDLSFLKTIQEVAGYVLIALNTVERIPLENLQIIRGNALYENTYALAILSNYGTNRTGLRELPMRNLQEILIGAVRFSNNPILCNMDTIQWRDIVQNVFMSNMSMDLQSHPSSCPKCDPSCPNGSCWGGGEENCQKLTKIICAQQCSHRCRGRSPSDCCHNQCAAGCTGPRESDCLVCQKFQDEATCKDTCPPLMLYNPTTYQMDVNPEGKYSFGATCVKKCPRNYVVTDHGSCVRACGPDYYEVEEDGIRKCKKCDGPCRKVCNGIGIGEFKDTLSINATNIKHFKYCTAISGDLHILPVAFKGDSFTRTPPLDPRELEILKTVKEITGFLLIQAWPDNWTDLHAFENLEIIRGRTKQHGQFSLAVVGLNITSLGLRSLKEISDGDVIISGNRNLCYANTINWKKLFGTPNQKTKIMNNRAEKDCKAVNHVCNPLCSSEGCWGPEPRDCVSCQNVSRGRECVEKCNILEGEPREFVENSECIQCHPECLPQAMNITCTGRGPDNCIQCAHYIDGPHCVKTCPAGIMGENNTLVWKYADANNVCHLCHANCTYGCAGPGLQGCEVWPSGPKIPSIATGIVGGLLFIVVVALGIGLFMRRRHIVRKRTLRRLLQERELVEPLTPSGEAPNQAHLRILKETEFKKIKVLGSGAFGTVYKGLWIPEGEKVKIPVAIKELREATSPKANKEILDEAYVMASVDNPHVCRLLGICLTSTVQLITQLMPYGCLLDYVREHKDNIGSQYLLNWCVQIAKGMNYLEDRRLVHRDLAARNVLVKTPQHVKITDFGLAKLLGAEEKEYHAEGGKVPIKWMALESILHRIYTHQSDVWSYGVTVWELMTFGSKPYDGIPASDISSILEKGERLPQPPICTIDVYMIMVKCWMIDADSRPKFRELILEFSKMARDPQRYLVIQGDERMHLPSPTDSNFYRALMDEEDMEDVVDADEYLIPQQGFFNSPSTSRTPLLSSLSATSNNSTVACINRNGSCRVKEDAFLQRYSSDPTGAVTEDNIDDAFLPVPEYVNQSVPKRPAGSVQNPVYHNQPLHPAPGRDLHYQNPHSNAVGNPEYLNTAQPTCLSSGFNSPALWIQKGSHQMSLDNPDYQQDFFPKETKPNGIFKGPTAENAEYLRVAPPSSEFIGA

[17] = system: C6; experiment: In vivo activity against C6 glioma xenograft, tumor growth delay (T-C, days) at 1.8 mg/kg ip dose for 9 days; conditions: route intraperitoneal
[18] = system: A-431; experiment: In vivo activity against human A431 epidermoid xenograft, tumor growth delay (T-C) at 0.5 mg/kg/day administered subcutaneously for 9-15 days; conditions: route subcutaneous
[19] = system: A-431; experiment: In vivo activity against human A431 epidermoid xenograft, tumor growth delay (T-C, days) at 0.5 mg/kg/day administered subcutaneously for 1-27 days; conditions: route subcutaneous
[20] = target: T1, Epidermal growth factor receptor; experiment: Inhibition of epidermal growth factor receptor (EGFr) using ATP substrate
Summary of the method: (§5)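 EGFr came from membrane vesicles shed by human A431 carcinoma cells. Activity was measured as 32P-phosphate transfer from ATP into a TCA-precipitable glutamate/tyrosine (4:1) random copolymer. ATP or peptide polymer substrate was varied. Ki was obtained by nonlinear regression with Cleland's equations, comparing slope and intercept determinations to assign the inhibition type.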

[21] = target: T1, Epidermal growth factor receptor; experiment: Inhibition of epidermal growth factor receptor (EGFr) using peptide substrate; summary of the method: as §5
[22] = Inhibition of Src tyrosine kinase using ATP substrate
Summary of the method: (§6)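 v-src kinase inhibition kinetics were run with either ATP or the Glu/Tyr peptide polymer substrate varied. Ki (µM) was obtained by nonlinear regression using Cleland's equations. Inhibition type was assigned by comparing Ki values from slope and intercept determinations.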

[23] = Inhibition of Src tyrosine kinase using peptide substrate; summary of the method: as §6

T1 sequence (P00533 whole entry): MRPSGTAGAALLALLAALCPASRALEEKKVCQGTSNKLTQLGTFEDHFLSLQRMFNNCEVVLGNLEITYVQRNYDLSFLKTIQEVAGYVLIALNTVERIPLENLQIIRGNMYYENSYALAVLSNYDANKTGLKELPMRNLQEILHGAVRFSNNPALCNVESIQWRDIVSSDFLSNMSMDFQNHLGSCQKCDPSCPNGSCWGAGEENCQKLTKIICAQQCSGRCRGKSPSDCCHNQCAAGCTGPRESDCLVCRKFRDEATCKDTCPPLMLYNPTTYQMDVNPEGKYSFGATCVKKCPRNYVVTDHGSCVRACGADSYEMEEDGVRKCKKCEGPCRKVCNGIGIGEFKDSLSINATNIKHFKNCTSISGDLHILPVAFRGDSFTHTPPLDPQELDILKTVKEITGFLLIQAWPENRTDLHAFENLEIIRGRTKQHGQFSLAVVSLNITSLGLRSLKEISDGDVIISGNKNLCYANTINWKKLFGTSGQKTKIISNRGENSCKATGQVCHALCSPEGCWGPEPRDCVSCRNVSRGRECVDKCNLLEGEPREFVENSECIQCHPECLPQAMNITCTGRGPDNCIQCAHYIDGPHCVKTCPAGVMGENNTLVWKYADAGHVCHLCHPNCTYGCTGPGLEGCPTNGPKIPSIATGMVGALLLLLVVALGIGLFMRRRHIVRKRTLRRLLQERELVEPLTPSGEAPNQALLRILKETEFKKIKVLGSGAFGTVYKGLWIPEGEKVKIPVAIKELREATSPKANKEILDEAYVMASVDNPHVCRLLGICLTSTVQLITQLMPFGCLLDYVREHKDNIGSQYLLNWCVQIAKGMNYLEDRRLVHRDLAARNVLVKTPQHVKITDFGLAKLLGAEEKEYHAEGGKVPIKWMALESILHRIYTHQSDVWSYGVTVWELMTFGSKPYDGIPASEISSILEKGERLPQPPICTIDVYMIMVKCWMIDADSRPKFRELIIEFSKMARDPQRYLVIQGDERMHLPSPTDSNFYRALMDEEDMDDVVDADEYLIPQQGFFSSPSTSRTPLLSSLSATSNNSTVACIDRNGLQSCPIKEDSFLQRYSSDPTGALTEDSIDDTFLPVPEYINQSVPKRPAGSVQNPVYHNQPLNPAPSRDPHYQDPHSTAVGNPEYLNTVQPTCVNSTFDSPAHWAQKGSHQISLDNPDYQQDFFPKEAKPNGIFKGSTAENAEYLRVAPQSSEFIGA

SMILES | IC50 [1] | IC50 [2] | IC50 [3] | IC50 ([4]; Mus musculus) | also measured
O=C(NCc1ccccc1)[C@H](Cc1c([Se]c2[nH]c3ccccc3c2C[C@@H](NC(=O)C(F)(F)F)C(=O)NCc2ccccc2)[nH]c2ccccc12)NC(=O)C(F)(F)F | > 50 µM | > 50 µM | > 50 µM | – | –
CNC(=O)c1c([Se][Se]c2[nH]c3ccccc3c2C(=O)NC)[nH]c2ccccc12 | – | 8 µM | 2.8 µM | 1 µM | –
N[C@H](Cc1c([Se][Se]c2[nH]c3ccccc3c2C[C@H](N)C(=O)NCc2ccccc2)[nH]c2ccccc12)C(=O)NCc1ccccc1 (stereo in doubt; 33) [listing 1 of 2 here] | – | – | – | – | Weight change [5]: Weight gain
CCN(CC)CCNC(=O)c1c([Se][Se]c2c(C(=O)NCCN(CC)CC)c3ccccc3n2C)n(C)c2ccccc12 | – | 3.4 µM | 1.8 µM | 19.5 µM | –
Cn1c([Se][Se]c2c(C(=O)O)c3ccccc3n2C)c(C(=O)O)c2ccccc21 | – | 17.4 µM | 2.4 µM | 8 µM | –
Cn1c([Se][Se]c2c(C(=O)OC(C)(C)C)c3ccccc3n2C)c(C(=O)OC(C)(C)C)c2ccccc21 | > 100 µM | > 31 µM | 1.5 µM | – | –
O=C(NCc1ccccc1)[C@H](Cc1c([Se][Se]c2[nH]c3ccccc3c2C[C@@H](NC(=O)C(F)(F)F)C(=O)NCc2ccccc2)[nH]c2ccccc12)NC(=O)C(F)(F)F | 7 µM | > 50 µM | 6.2 µM | – | –
N[C@H](Cc1c([Se][Se]c2[nH]c3ccccc3c2C[C@H](N)C(=O)NCc2ccccc2)[nH]c2ccccc12)C(=O)NCc1ccccc1 (stereo in doubt; 33) [listing 2 of 2 here] | 0.9 µM | 14.1 µM | 2 µM | 0.54 µM | Net cell kill [6]: -0.4 log10; Net cell kill [7]: -0.2 log10; Net cell kill [8]: -0.2 log10; Weight change [9]: -0.2 g; Weight change [10]: -0.9 g; IC50 [11]: 0.57 µM; IC50 [12]: 0.2 µM; IC50 [13]: 0.18 µM; IC50 [14]: 0.35 µM; IC50 [15]: 0.17 µM; IC50 [16]: 4.2 µM; T-C [17]: 2 days; T-C [18]: 2.2 days; T-C [19]: 10.8 days
CCN(CC)CCn1c([Se][Se]c2c(C(=O)NC)c3ccccc3n2CCN(CC)CC)c(C(=O)NC)c2ccccc21 | – | 50 µM | 1.7 µM | – | –
N[C@H](Cc1c([Se][Se]c2[nH]c3ccccc3c2C[C@H](N)C(=O)NCc2ccccc2)[nH]c2ccccc12)C(=O)NCc1ccccc1 (stereo in doubt; 34) | 1.3 µM | 25.5 µM | 3.8 µM | – | Ki [20]: 2.7 µM; Ki [21]: 5.6 µM; IC50 [4]: 0.6 µM
CCN(CC)CCNC(=O)c1c([Se][Se]c2[nH]c3ccccc3c2C(=O)NCCN(CC)CC)[nH]c2ccccc12 | – | 12.8 µM | 3.6 µM | 8 µM | –
CNC(=O)c1c([Se][Se]c2c(C(=O)NC)c3ccccc3n2C)n(C)c2ccccc12 | 6.1 µM | 4.7 µM | 0.4 µM | 5.5 µM | Ki [20]: 3.1 µM; Ki [21]: 3.9 µM; Ki [22]: 0.8 µM; Ki [23]: 0.6 µM
CNC(=O)c1c(SSc2c(C(=O)NC)c3ccccc3n2C)n(C)c2ccccc12 | 6.9 µM | 28.1 µM | 6.7 µM | – | Ki [20]: 2.3 µM; Ki [21]: 3.9 µM; Ki [22]: 8 µM; Ki [23]: 1.4 µM
